The source made the active and inactive calls. No cut-off for these calls is given here.
Key:
Aorta [1] = test: Inhibition of diltiazem-induced vasorelaxant activity in potassium depolarized guinea pig aorta assessed as relaxation of calcium-induced contraction at 10^-6 M preincubated for 30 mins followed by diltiazem addition; assay type: functional, tissue-based; settings: Cavia porcellus
How it was run: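 K+-depolarized (80 mM) guinea pig aortic strips contracted with calcium. Compound at 1 μM added 30 min before diltiazem, verapamil or nifedipine. Response expressed as percent change from control. Data given as mean ±, Student's t test.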

Left cardiac atrium [2] = test: Negative inotropic activity in potassium depolarized guinea pig left atrium assessed as EC50 for nifedipine at 10^-8 M preincubated for 30 mins followed by nifedipine addition; assay type: functional; settings: Cavia porcellus
How it was run: (§1)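 Guinea pig left atria driven at 1 Hz. Pretreated with compound at 0.01 μM, added 30 min before diltiazem, verapamil or nifedipine. Blocker concentration−response curves analysed by probit (Litchfield and Wilcoxon), n = 6−7. Data given as mean ±, Student's t test.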

Left cardiac atrium [3] = test: Negative inotropic activity in potassium depolarized guinea pig left atrium assessed as EC50 for verapamil at 10^-8 M preincubated for 30 mins followed by verapamil addition; assay type: functional; settings: Cavia porcellus; how it was run: as §1
Aorta [4] = test: Vasorelaxant activity in potassium depolarized guinea pig aorta assessed as inhibition of calcium-induced contraction at 10^-8 M preincubated for 30 mins followed by 5 uM verapamil addition; assay type: functional, Cavia porcellus; set-up: scale not given: the % may be the effect or the level left
Aorta [5] = test: Vasorelaxant activity in potassium depolarized guinea pig aorta assessed as inhibition of calcium-induced contraction at 10^-8 M preincubated for 30 mins followed by 50 uM diltiazem addition; assay type: functional, Cavia porcellus; set-up: scale not given: the % may be the effect or the level left
Cytochrome P450 1A2 = target: T1, Cytochrome P450 1A2 (Homo sapiens, UniProt P05177); test: Inhibition of CYP1A2 in human liver microsomes using phenacetin as substrate after 30 mins by LC-MS analysis
T1 sequence (P05177 whole entry): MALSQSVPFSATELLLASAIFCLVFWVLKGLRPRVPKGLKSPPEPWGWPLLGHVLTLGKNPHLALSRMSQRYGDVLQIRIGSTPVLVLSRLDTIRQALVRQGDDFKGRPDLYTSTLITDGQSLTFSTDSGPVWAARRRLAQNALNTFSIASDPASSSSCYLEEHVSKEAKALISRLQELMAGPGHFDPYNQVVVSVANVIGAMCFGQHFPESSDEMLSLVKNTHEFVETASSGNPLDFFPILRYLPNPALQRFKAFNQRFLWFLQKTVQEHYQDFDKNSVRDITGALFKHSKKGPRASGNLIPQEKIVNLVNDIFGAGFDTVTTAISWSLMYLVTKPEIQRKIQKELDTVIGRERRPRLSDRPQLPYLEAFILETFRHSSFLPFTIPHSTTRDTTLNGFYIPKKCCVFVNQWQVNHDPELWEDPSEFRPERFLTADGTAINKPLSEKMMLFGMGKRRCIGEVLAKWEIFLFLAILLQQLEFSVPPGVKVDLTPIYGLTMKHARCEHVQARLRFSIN

Cytochrome P450 3A4 = Cytochrome P450 3A4 (Homo sapiens, UniProt P08684); test: Inhibition of CYP3A4 in human liver microsomes using testosterone as substrate after 5 mins by LC-MS analysis
Sequence of Cytochrome P450 3A4 (P08684 whole entry): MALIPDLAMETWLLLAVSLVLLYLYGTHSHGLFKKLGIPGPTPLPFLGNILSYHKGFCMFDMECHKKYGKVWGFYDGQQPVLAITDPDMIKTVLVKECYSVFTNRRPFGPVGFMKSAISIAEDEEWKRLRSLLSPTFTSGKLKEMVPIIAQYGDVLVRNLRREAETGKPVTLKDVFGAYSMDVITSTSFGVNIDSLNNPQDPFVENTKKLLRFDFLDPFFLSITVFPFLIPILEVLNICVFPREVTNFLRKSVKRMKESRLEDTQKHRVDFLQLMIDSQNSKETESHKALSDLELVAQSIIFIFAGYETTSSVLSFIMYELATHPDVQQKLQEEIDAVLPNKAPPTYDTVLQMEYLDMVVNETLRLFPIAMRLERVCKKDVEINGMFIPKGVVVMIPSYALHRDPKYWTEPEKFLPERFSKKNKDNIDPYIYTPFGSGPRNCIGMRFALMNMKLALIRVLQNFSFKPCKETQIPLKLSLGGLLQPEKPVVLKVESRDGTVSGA

Left cardiac atrium [6] = test: Negative inotropic activity against potassium depolarized guinea pig left atrium assessed as decrease in verapamil EC50 at 10^-8 M preincubated for 30 mins followed by verapamil addition relative to control; assay type: functional, Cavia porcellus
How it was run: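 Isolated guinea pig left atria, electrically driven at 1 Hz. The pretreatment agent (0.01 μM) was added to the bath 30 min before the L-type calcium channel blocker. Blocker concentration–response curves were then run to obtain the negative inotropic EC50, which was compared with the EC50 for the blocker alone. Data were compared by Student's t test.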

Aorta [7] = test: Inhibition of nifedipine-induced vasorelaxant activity in potassium depolarized guinea pig aorta assessed as relaxation of calcium-induced contraction at 10^-8 M preincubated for 30 mins followed by nifedipine addition; assay type: functional, tissue-based; settings: Cavia porcellus

EC50 (Left cardiac atrium [2]): 22 nM | EC50 (Left cardiac atrium [3]): 50 nM | IC50 (Cytochrome P450 1A2): 2900 nM | IC50 (Cytochrome P450 3A4): 19.2 µM
SMILES: CCOC1(c2ccc(Br)cc2)SC=C(C)n2c1noc2=O (centres undefined)
inhibition (Aorta [1]): Active | Activity (Aorta [4]): 20% | Activity (Aorta [5]): 64% | fold change (FC) (Left cardiac atrium [6]): 12 | inhibition (Aorta [7]): Active

From ChEMBL document CHEMBL3817843, “Understanding Oxadiazolothiazinone Biological Properties: Negative Inotropic Activity versus Cytochrome P450-Mediated Metabolism” (J Med Chem, 2016)
